TAAR1 agonist = agonists of human TAAR1; Q96RJ0; CHO RD-HGA16 TAAR1, Fluo-8 calcium fluorescence; vehicle wells 0%, saturating PEA agonist 100%; activation, % at 3 µM; 0.99% of 360,000 active; AID 624467;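 active means activation above the mean activation of all test compounds in the run plus 3 SD, cut at about 38% in these data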
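Test system: RD-HGA16 (CHO) cells co-expressing Gα16 and hTAAR1 | Doses: Single dose, 3 µM | Schedule: 17-24 h seeding, 75 min 37 °C dye, 30 min RT | Evaluation: % activation from peak over basal fluorescence ratio, DMSO-to-PEA scaled | Technique: Kinetic Fluo-8 calcium fluorescence | Benchmarks: Low control DMSO, high control PEA (EC100)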
OX1R antag-1 = blocks the human orexin 1 receptor. O43613. inhibition, % at 5 µM. AID 434989. CHO/OX1R cells, Fluo-8 calcium fluorescence, orexin A. 0.43% of 330,000 active;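 active means inhibition above its plate's threshold, mean inhibition of all tested compounds on the plate plus 3 SD, cut at about 37% in these data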
CHO parental Ca = signal in parental CHO cells, OX1R antagonist counter-screen | inhibition, % at 5.6 µM | parental CHO-K1, ATP-induced calcium, Fluo-8 fluorescence | 0.63% of 330,000 active | AID 463079;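 active means inhibition above that plate's mean sample inhibition plus 3 SD, cut at about 26% in these data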
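Test system: untransfected parental CHO cell line. Compound: one dose, 5.6 µM nominal. Detection: intracellular calcium via Fluo-8 no-wash fluorescent dye. Measure: % inhibition. Benchmarks: ATP-challenged DMSO wells low, unchallenged DMSO wells high.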
GalR3 antagonist = antagonists of human GalR3. O60755. HEK293 GalR3-CNG cAMP membrane potential fluorescence; galR3 body fused to GalR1 C-terminus. inhibition, % at 3 µM. 0.44% of 360,000 active;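 active means inhibition above the screen-wide average plus 3 SD, cut at about 13% in these data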;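 further: forskolin and galanin both at EC90 stimulate the cells; cAMP rise reported by CNG channel membrane potential dye signal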
Target sequence (O60755 1-299 limits assumed): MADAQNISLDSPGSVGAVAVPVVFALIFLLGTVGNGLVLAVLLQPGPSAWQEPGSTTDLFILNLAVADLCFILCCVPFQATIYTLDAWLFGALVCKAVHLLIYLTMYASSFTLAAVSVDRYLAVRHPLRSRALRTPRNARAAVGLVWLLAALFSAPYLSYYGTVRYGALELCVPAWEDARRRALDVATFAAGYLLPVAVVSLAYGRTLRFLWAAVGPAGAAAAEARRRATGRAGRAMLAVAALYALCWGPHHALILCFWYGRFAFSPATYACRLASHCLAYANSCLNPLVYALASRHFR
TAAR1 antag = human TAAR1 antagonism; Q96RJ0; CHO RD-HGA16 TAAR1, Fluo-8 calcium fluorescence, antagonist; inhibition, % at 3 µM; AID 624466; 1.5% of 360,000 active;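 active means inhibition above a per-plate cutoff, the mean inhibition of test compounds on that plate plus 3 SD, cut at about 49% in these data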
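Test system – hTAAR1-expressing CHO RD-HGA16 cells, Gα16-coupled · Reagent – β-PEA at EC80 concentration, post-compound challenge · Compound dosing – 3 µM, single point · Timing – 140 s kinetic read after compound, 140 s after agonist · Detection – Fluo-8 intracellular calcium dye fluorescence, real-time kinetic reads · Control set – DMSO and EC80 PEA controls · Repeats – n of 1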
OX1R antag-2 = OX1R (human) antagonism; OX1R-expressing cells, FRET antagonist read-out; inhibition, % at 6.6 µM; 1.8% of 330,000 active; in the data active means inhibition mostly above about 38%, no sharp cut-off; inactive means mostly below about 40%
TAAR1 ag conf = confirmation of human TAAR1 agonists | 82% of 2,400 active | CHO RD-HGA16 TAAR1, Fluo-8 calcium fluorescence; scaled: DMSO 0%, maximal phenethylamine 100% | AID 651783 | activation, % at 3 µM | shares compounds with TAAR1 agonist;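 active means activation above a cutoff set at the run's mean compound activation plus 3 SD, cut at about 39% in these data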
Ga16 ag counter = nonselective agonist in parental cells, TAAR1 agonist counter-screen. CHO-Ga16 parental, Fluo-8 calcium fluorescence; normalized to maximal ATP response, DMSO zero. 50% of 2,400 active. AID 651787. shares compounds with TAAR1 agonist. activation, % at 3 µM;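 active means activation above the run cutoff, the mean activation over all tested wells plus 3 SD, cut at about 12% in these data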
TAAR1 desensitize = TAAR1 response desensitization, agonist counter-screen; shares compounds with TAAR1 agonist; 46% of 2,400 active; inhibition, % at 3 µM; CHO RD-HGA16 hTAAR1, Fluo-8 calcium, beta-PEA response inhibition; AID 651951;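 active means inhibition above the run cutoff, the mean inhibition of all test compounds plus 3 SD, cut at about 49% in these data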;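 further: beta-PEA stimulus applied at its EC80; loss of beta-PEA calcium signal after compound pretreatment read as receptor desensitization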
Ga16 nonsel ant = counter-screen for TAAR1 agonists: nonselective Ga16 antagonists; shares compounds with TAAR1 agonist; CHO-Ga16 ATP-induced calcium, Fluo-8 fluorescence; inhibition, % at 3 µM; 39% of 2,400 active; AID 651952;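 active means inhibition above the plate's mean compound inhibition plus 3 SD, computed per plate, cut at about 22% in these data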
A number is an active result; – = inactive; · = no result shown. Shown are actives, neighbours in structure and some others; about 4.3% of the full set was active somewhere.

SMILES	TAAR1 agonist	OX1R antag-1	CHO parental Ca	GalR3 antagonist	TAAR1 antag	OX1R antag-2	TAAR1 ag conf	Ga16 ag counter	TAAR1 desensitize	Ga16 nonsel ant
CN(C)CCCN1C(=O)c2cc3ccccc3cc2C1=O	–	–	–	–	–	–	·	·	·	·
COC(=O)c1ccc(COc2ccc(/C=N/Nc3nc(C)cc(=O)[nH]3)cc2)cc1	–	–	–	–	–	–	·	·	·	·
NC(=O)C1CCN(C(=O)CCC(=O)c2cccs2)CC1	–	–	–	–	–	–	·	·	·	·
CCN(CC)C(=S)SCc1csc(CC(=O)Nc2ccccc2C)n1	–	–	–	–	–	–	·	·	·	·
NC(=S)NNC(=O)C12CC3CC(CC(C3)C1)C2	140.2	–	–	–	79.8	–	135.8	108.4	102.4	93.8
O=C(NCCc1c[nH]c2ccccc12)c1ccc(F)cc1F	–	–	–	–	–	–	·	·	·	·
Oc1cccc2oc(=S)[nH]c12	–	·	·	–	–	·	·	·	·	·
CCN(CC)c1ccc(/C=C/C(=O)C2C(=O)C=C(C)OC2=O)cc1 (configuration not stated)	406	98	75	–	108	–	536	664	109	105
CC(=O)Nc1cccc(C(=O)N/N=C/c2cccnc2)c1	–	–	–	–	–	–	·	·	·	·
CN1CCNC(=O)C1CC(=O)NCCc1ccccc1F (configuration not stated)	74	–	–	–	–	–	89	–	59	–
CN(C[C@@H](CC1CCCCC1)N(C[C@H](Cc1ccccc1)N(CCc1ccccc1)N=O)N=O)N=O	60	–	–	–	–	–	94	–	–	–
COc1cc(N=c2ssnc2Cl)c(OC)cc1Cl	59	–	–	–	–	–	49	38	–	33
CN1Cc2cccc3c2C(Cc2ccccc2S3)C1 (configuration not stated)	59	–	–	–	–	–	61	–	–	–
O=C(CC1C(=O)NCCN1Cc1ccccn1)NCCc1ccccc1F (configuration not stated)	78	–	–	–	–	–	97	–	72	–
COc1ccc(C(=O)NC(=S)NNC(=O)[C@H]2C[C@@H]2c2ccccc2)cc1OC	121	–	–	–	49	–	90	70	70	43
CC(Oc1ccc(Cl)cc1)C(=O)NNC(=S)NC(=O)c1ccco1 (configuration not stated)	116.5	–	–	–	48.9	–	78.7	61.5	–	40.5
CCCOc1ccc(C(=O)NNC(=S)NC(=O)c2cccs2)cc1	158.9	70.0	63.5	–	106.1	–	153.6	123.7	106.5	91.4
Cc1ccccc1C(=O)NNC(=S)NC(=O)c1cccs1	128.0	–	–	–	65.5	–	67.1	69.5	–	30.1
COc1ccc(C(=O)CC(=O)C(=O)Nc2cccc([N+](=O)[O-])c2C)cc1	71	–	–	–	–	–	83	62	–	23
CCC(NC(=O)c1ccccc1NC(=O)C(C)(C)C)C(=O)N1CC(C)OC(C)C1 (configuration not stated)	–	–	–	–	–	–	·	·	·	·
